These results are taken from ChEMBL document CHEMBL1122513, “Synthesis and antiviral activity of carbocyclic analogues of 2'-deoxyribofuranosides of 2-amino-6-substituted-purines and of 2-amino-6-substituted-8-azapurines” (J Med Chem, 1984).

Molecules are shown by their SMILES. ≈ marks a conversion by molar mass, not a printed value. Where “and” joins values, the source holds several entries; their conditions need not be identical. Identical values can stand only once.

For one data set, the system named is Human alphaherpesvirus 1. Kind of data set: Concentration required to inhibit HSV type 1 strain 377 induced cytopathogenic affects by 50%. It counts as functional. As to conditions: Human alphaherpesvirus 1; read-out: MIC50. The essentials: (§1)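 Inhibition of cytopathogenic effect caused by HSV-1 strain 377 or HSV-2 strain MS, replicating in secondary rabbit kidney cell cultures or in Vero cells. MIC₅₀ is the concentration giving 50% inhibition of virus-induced CPE. Ranges are pooled from several tests in either host cell type.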
In general terms: Protection from cytopathic effect is a common read-out in antiviral testing.
In the case of `Nc1nc(Cl)c2ncn(C3CC(O)C(CO)C3)c2n1` (configuration not stated), the MIC50 was 8.1 µg/mL (≈ 28.5 µM).

With `Nc1nc(S)c2ncn(C3CC(O)C(CO)C3)c2n1` (configuration not stated), the MIC50 is less than 3.2 µg/mL.

Another data set concerns Human alphaherpesvirus 1. Kind of data set: Concentration required to inhibit HSV type 1 strain HF induced cytopathogenic affects by 50%.
Conditions: not given
It counts as functional.
`Nc1ccn([C@@H]2C[C@H](CO)[C@@H](O)[C@H]2O)c(=O)n1` (stereo in doubt; form 2) had an MIC50 of 68 µg/mL (≈ 282 µM).

Take `Nc1ccn([C@@H]2C[C@H](CO)[C@@H](O)[C@H]2O)c(=O)n1` (stereo in doubt; form 1): the MIC50 is 93 µg/mL and <32 µg/mL.

Still in this data set, the particulars now being: Human alphaherpesvirus 1; read-out: MIC50.
Turning to `OCC1CC(n2cnc3c(O)ncnc32)C(O)C1O` (configuration not stated), the MIC50 stood at 97 µg/mL (≈ 364 µM).

Consider `OCC1CC(n2nnc3c(O)ncnc32)C(O)C1O` (configuration not stated), for which the MIC50 is 298 µg/mL (≈ 1120 µM).

System in the next data set: not listed separately
Kind of data set: Compound was evaluated for cytotoxicity to KB cells (derived from human epidermoid carcinoma). It counts as cell-based. To be noted: read-out: ED50 (the source's name). The essentials: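 KB cells grown in culture and tested under the National Cancer Institute cytotoxicity protocol. The value is reported as ED50 in mcg/mL.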
Regarding `Nc1nc(Cl)c2ncn(C3CC(O)C(CO)C3)c2n1` (configuration not stated), the CC50 stood at 62 µg/mL (≈ 219 µM).

Consider `Nc1nc(S)c2ncn(C3CC(O)C(CO)C3)c2n1` (configuration not stated), for which the CC50 was greater than 100 µg/mL.

For the next data set, the system named is L1210. Kind of data set: Antineoplastic activity of compound in mice inoculated with 10e 5 L1210 leukemia cells was measured as weight change after ip administration of 200 […]. It counts as functional, Mus musculus.
Conditions: not given
In short, it runs like this: (§2)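 Mice received 10⁵ L1210 leukemia cells ip on day 0, then compound ip as a solution or suspension q.d. days 1-9, following NCI protocols. Weight-change difference is the mean weight change of treated mice minus that of untreated leukemic controls, both measured on day 5.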
The molecule `Nc1nc(Cl)c2ncn(C3CC(O)C(CO)C3)c2n1` (configuration not stated) had a Weight change of -2.2 g.

`Nc1nc(S)c2ncn(C3CC(O)C(CO)C3)c2n1` (configuration not stated) displayed a Weight change of 0.5 g.

The subject of another data set is Vaccinia virus. Kind of data set: In vitro for antiviral activity in secondary cultures of rabbit kidney cells infected with vaccinia virus.
Conditions: not given
It counts as functional, Orthopoxvirus vaccinia.
Molecule `Nc1ccn([C@@H]2C[C@H](CO)[C@@H](O)[C@H]2O)c(=O)n1` (stereo in doubt; form 2) displayed a Virus rating of 0.9.

Molecule `OCC1CC(n2cnc3c(O)ncnc32)C(O)C1O` (configuration not stated) showed a Virus rating of 1.9.

As to `OCC1CC(n2nnc3c(O)ncnc32)C(O)C1O` (configuration not stated), the Virus rating turned out to be 1.2.

With `Nc1ncnc2c1ncn2[C@@H]1C[C@H](CO)[C@@H](O)[C@@H]1O`, the Virus rating is 1.5 and 1.7.

The next data set relates to Mus musculus. Kind of data set: Antineoplastic activity of compound in mice inoculated with 10e 5 L1210 leukemia cells was measured as T/C after ip administration of 100 […]. It counts as functional.
Conditions: not given
In short, it runs like this: (§3)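 L1210 leukemia, 10⁵ cells inoculated intraperitoneally into mice on day 0, following NCI protocols. Compound given intraperitoneally as a solution or suspension once daily on days 1-9. T/C % compares lifespan of treated mice with untreated leukemic control mice.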
As to `Nc1nc(Cl)c2ncn(C3CC(O)C(CO)C3)c2n1` (configuration not stated), the T/C (as a rule, the ratio of treated to control) came to 106%.

`Nc1nc(S)c2ncn(C3CC(O)C(CO)C3)c2n1` (configuration not stated) showed a T/C of 91%.

Another data set has as its system Human alphaherpesvirus 2. Kind of data set: Concentration required to inhibit HSV type 2 strain MS induced cytopathogenic affects by 50%. It counts as functional.
Conditions: not given
The essentials: as §1
For the molecule `Nc1nc(Cl)c2ncn(C3CC(O)C(CO)C3)c2n1` (configuration not stated), the MIC50 was 37 µg/mL (≈ 130 µM).

The molecule `Nc1nc(S)c2ncn(C3CC(O)C(CO)C3)c2n1` (configuration not stated) came in with an MIC50 of 32 µg/mL (≈ 114 µM).

`Nc1ccn([C@@H]2C[C@H](CO)[C@@H](O)[C@H]2O)c(=O)n1` (stereo in doubt; form 2) showed an MIC50 of 2.4 µg/mL (≈ 9.95 µM).

A further data set concerns Human alphaherpesvirus 1. Kind of data set: In vitro antiviral activity in secondary cultures of rabbit kidney cells infected with HSV type 1 strain 377. It counts as functional.
Conditions: not given
In short, it runs like this:
(§4)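 Scored as a virus rating (VR) from inhibition of CPE caused by HSV-1 strain 377 or HSV-2 strain MS in secondary rabbit kidney cultures or Vero cells. VR ≥1.0 means definite activity, 0.5-0.9 marginal to moderate, and <0.5 usually none. Ranges are pooled from several tests.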
On to `Nc1nc(Cl)c2ncn(C3CC(O)C(CO)C3)c2n1` (configuration not stated), for which the Virus rating came to 1.9.

As for `Nc1nc(S)c2ncn(C3CC(O)C(CO)C3)c2n1` (configuration not stated), the Virus rating is on record as 4.9.

For another data set, the system named is Human alphaherpesvirus 2. Kind of data set: In vitro antiviral activity in secondary cultures of rabbit kidney cells infected with HSV type 2 strain MS.
Conditions: not given
It counts as functional. In short, it runs like this:
as §4
The molecule `Nc1nc(Cl)c2ncn(C3CC(O)C(CO)C3)c2n1` (configuration not stated) had a Virus rating of 2.

The molecule `Nc1nc(S)c2ncn(C3CC(O)C(CO)C3)c2n1` (configuration not stated) came in with a Virus rating of 1.7.

Turning to `Nc1ccn([C@@H]2C[C@H](CO)[C@@H](O)[C@H]2O)c(=O)n1` (stereo in doubt; form 2), the Virus rating was found to be 3.2.

The next data set relates to L1210. Kind of data set: Antineoplastic activity of compound in mice inoculated with 10e 5 L1210 leukemia cells was measured as weight change after ip administration of 100 […]. It counts as functional, Mus musculus.
Conditions: not given
In short, it runs like this:
as §2
With `Nc1nc(Cl)c2ncn(C3CC(O)C(CO)C3)c2n1` (configuration not stated), the Weight change was -1 g.

In turn, `Nc1nc(S)c2ncn(C3CC(O)C(CO)C3)c2n1` (configuration not stated) gave a Weight change of -0.2 g.

The subject of the next data set is Human alphaherpesvirus 1. Kind of data set: In vitro antiviral activity in secondary cultures of rabbit kidney cells infected with HSV type 1 strain HF. It counts as functional.
Conditions: not given
Molecule `Nc1ccn([C@@H]2C[C@H](CO)[C@@H](O)[C@H]2O)c(=O)n1` (stereo in doubt; form 2) had a Virus rating of 0.8.

Regarding `OCC1CC(n2cnc3c(O)ncnc32)C(O)C1O` (configuration not stated), the Virus rating amounted to 2.1.

Turning to `OCC1CC(n2nnc3c(O)ncnc32)C(O)C1O` (configuration not stated), the Virus rating is listed as 1.5.

In the case of `Nc1ncnc2c1ncn2[C@@H]1C[C@H](CO)[C@@H](O)[C@@H]1O`, the Virus rating was 2.2 and 3.5.

The test system of the next data set is Mus musculus. Kind of data set: Antineoplastic activity of compound in mice inoculated with 10e 5 L1210 leukemia cells was measured as T/C after ip administration of 200 […]. It counts as functional.
Conditions: not given
In short, it runs like this: as §3
The molecule `Nc1nc(Cl)c2ncn(C3CC(O)C(CO)C3)c2n1` (configuration not stated) had a T/C of 106%.

As for `Nc1nc(S)c2ncn(C3CC(O)C(CO)C3)c2n1` (configuration not stated), the T/C worked out at 108%.
